According to ChEMBL document CHEMBL1124725, “Inhibition of steroid 5 alpha-reductase by unsaturated 3-carboxysteroids” (J Med Chem, 1990):
pIC50, pKi: −log10 of the molar value.

Columns and labels:
[1] = target: T1, 3-oxo-5-alpha-steroid 4-dehydrogenase 2 (Homo sapiens, UniProt P31213); assay: In vitro inhibition of Steroid 5-alpha-reductase in human prostatic tissue.; settings: read-out: Ki app
T1 sequence (P31213 whole entry): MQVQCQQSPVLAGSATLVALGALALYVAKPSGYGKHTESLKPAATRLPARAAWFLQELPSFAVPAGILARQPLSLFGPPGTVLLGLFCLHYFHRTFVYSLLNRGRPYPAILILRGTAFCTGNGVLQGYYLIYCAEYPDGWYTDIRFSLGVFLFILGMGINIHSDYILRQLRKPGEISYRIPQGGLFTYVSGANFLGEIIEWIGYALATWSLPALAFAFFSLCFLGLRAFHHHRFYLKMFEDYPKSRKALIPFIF
In short: (§1)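 Microsomes from surgically derived benign hyperplastic human prostate. Incubation was in 50 mM sodium citrate, pH 5.0, with 400 μM NADPH at 37 °C for 20–30 min, with ≤20% of T consumed. The reaction was quenched with ethyl acetate, and the read-out was total 5α-reduced products (DHT + ADIOL). Ki,app came from Dixon plots, or IC50 if nonlinear; ranges span microsome preparations.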

[2] = target: T2, Steroid 5-alpha-reductase (Rattus norvegicus, UniProt P24008+P31214); assay: In vitro inhibition of Steroid 5-alpha-reductase in rat ventral prostates.; assay type: tissue-based, Prostate gland
T2 sequence (P24008 whole entry): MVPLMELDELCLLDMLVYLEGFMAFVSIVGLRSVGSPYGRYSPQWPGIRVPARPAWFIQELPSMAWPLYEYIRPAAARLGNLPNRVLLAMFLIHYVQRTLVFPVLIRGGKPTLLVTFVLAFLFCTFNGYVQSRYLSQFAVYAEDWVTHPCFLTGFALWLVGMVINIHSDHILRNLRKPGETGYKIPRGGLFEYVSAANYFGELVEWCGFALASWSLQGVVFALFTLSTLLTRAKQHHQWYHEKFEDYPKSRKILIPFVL
T2 sequence (P31214 whole entry): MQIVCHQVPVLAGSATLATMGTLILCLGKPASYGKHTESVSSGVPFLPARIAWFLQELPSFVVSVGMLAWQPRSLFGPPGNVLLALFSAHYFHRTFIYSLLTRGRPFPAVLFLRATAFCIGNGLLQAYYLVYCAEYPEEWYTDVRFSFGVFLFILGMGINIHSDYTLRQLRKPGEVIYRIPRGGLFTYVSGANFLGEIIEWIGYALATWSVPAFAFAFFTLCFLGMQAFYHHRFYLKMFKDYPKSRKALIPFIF
In short: (§2)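 Rat ventral prostate microsomes were incubated with [14C]T (1.2 μM) and test compound (0–10 μM), both dried from ethanol. Buffer was 20 mM sodium phosphate, pH 6.6, with 400 μM NADPH, at 37 °C for 20–30 min, keeping T consumption ≤20%. After ethyl acetate quench, DHT plus […] formation was measured. Apparent Ki came from Dixon analysis, or IC50 for hyperbolic inhibition; ranges reflect different enzyme preparations.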

[3] = target: T1, 3-oxo-5-alpha-steroid 4-dehydrogenase 2; assay: In vitro inhibitory activity against Steroid 5-alpha-reductase was determined in human prostatic tissue expressed as apparent inhibition constant; Range is 7-12; settings: read-out: Ki app
In short: as §1, with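 “prostate. [14C]T (1.2 μM) and inhibitor (0–10 μM) were dried down from ethanol.” for “prostate.”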

[4] = target: T1, 3-oxo-5-alpha-steroid 4-dehydrogenase 2; assay: In vitro inhibitory activity against Steroid 5-alpha-reductase was determined in human prostatic tissue expressed as apparent inhibition constant; Range is 7-18; settings: read-out: Ki app
[5] = target: T2, Steroid 5-alpha-reductase; assay: In vitro inhibitory activity against Steroid 5-alpha-reductase was determined in rat ventral prostates expressed as apparent inhibition constant; Range is 35-50; assay type: tissue-based, Prostate gland; in short: as §2
[6] = target: T1, 3-oxo-5-alpha-steroid 4-dehydrogenase 2; assay: In vitro inhibitory activity against Steroid 5-alpha-reductase was determined in human prostatic tissue expressed as apparent inhibition constant; Range is 700-900
[7] = target: T1, 3-oxo-5-alpha-steroid 4-dehydrogenase 2; assay: In vitro inhibitory activity against 5-alpha reductase was determined in human prostatic tissue expressed as apparent inhibition constant; settings: read-out: Ki app
In short: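 Microsomes from surgically obtained benign hyperplastic human prostate; 50 mM sodium citrate, pH 5.0, 37 °C, 20–30 min. Substrate [14C]testosterone 1.2 μM, NADPH 400 μM final, inhibitor 0–10 μM. Read-out is conversion to total 5α-reduced metabolites (DHT plus 5α-androstanediol), keeping T consumption ≤20%. Ki,app from Dixon analysis for linear inhibitors; ranges given across microsome preparations.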

[8] = target: T2, Steroid 5-alpha-reductase; assay: In vitro inhibitory activity against 5-alpha reductase was determined in rat ventral prostates expressed as apparent inhibition constant; assay type: tissue-based, Prostate gland; in short: as §2
[9] = target: T2, Steroid 5-alpha-reductase; assay: In vitro inhibitory activity against Steroid 5-alpha-reductase was determined in rat ventral prostates expressed as apparent inhibition constant; Range is 20-30; assay type: tissue-based, Prostate gland; in short: as §2

Row | Compound | pKi [1] | Ki app [2] [nM] | also measured
1 | CC(C)N(C(=O)[C@H]1CCC2C3CCC4=C[C@@H](C(=O)O)CC[C@]4(C)C3CC[C@@]21C)C(C)C (stereo partly drawn) | 6.70 | 2000 | 
2 | CC(C)N(C(=O)[C@H]1CCC2C3CCC4=C[C@H](C(=O)O)CC[C@]4(C)C3CC[C@@]21C)C(C)C (stereo partly drawn) | 6.24 | > 10000 | 
3 | C[C@]12CCC(C(=O)O)=CC1=CCC1C2CC[C@@]2(C)C1CC[C@@H]2C#N (stereo partly drawn) | 6.10 | 140 | 
4 | CC(C)N(C(=O)[C@H]1CCC2C3CCC4=CC(C(=O)O)=CC[C@]4(C)C3CC[C@@]21C)C(C)C (stereo partly drawn) | 7.28 | 120 | 
5 | CC(C)N(C(=O)[C@H]1CCC2C3CC[C@H]4CC(C(=O)O)=CC[C@]4(C)C3CC[C@@]21C)C(C)C (stereo partly drawn) | 7.07 | 110 | 
6 | CC(CO)[C@@H]1CCC2C3CCC4C=C(C(=O)O)CC[C@]4(C)C3CC[C@@]21C (stereo partly drawn) | 5.30 | 155 | 
7 | CC(C)(C)NC(=O)[C@H]1CC[C@H]2[C@@H]3CC[C@H]4C=C(C(=O)O)CC[C@]4(C)[C@H]3CC[C@]12C | 6.96 | 11 | 
8 | CC(C)N(C(=O)[C@H]1CC[C@H]2[C@@H]3CC[C@H]4C(F)=C(C(=O)O)CC[C@]4(C)[C@H]3CC[C@]12C)C(C)C |  | 35 | 
9 | CC(C)N(C(=O)[C@H]1CCC2C3CC=C4C=C(C(=O)O)CC[C@]4(C)C3CC[C@@]21C)C(C)C (stereo partly drawn) |  |  | pKi [4]: 8.15; Ki app [5]: 35 nM
10 | CC(C)N(C(=O)[C@H]1CC[C@H]2[C@@H]3CC[C@H]4CC(C(=O)O)CC[C@]4(C)[C@H]3CC[C@]12C)C(C)C (stereo partly drawn) | 5.66 | 340 | 
11 | CC(C)N(C(=O)[C@H]1CCC2C3CC[C@H]4C=C(C(=O)O)CC[C@]4(C)C3CC[C@@]21C)C(C)C (stereo partly drawn) |  |  | pKi [7]: 7.52; Ki app [8]: 70 nM
12 | CC(C)(C)NC(=O)[C@H]1CC[C@H]2[C@@H]3CC=C4C=C(C(=O)O)CC[C@]4(C)[C@H]3CC[C@]12C [EPRISTERIDE] |  |  | Ki app [9]: 20 nM

Further lines, with some results ahead:

Row | pKi [1] | Ki app [2] [nM] | Compound | also measured
13 | 7.21 | 65 | CC(C)N(C(=O)[C@H]1CCC2C3CC[C@H]4C=C(C(=O)O)C=C[C@]4(C)C3CC[C@@]21C)C(C)C (stereo partly drawn) | 
14 | 6.49 | > 10000 | CC(C)N(C(=O)[C@H]1CCC2C3CCC4=C[C@@](O)(C(=O)O)CC[C@]4(C)C3CC[C@@]21C)C(C)C (stereo partly drawn) | 
15 | 7.49 | 33 | CC(C)N(C(=O)[C@H]1CCC2C3CC(F)=C4C=C(C(=O)O)CC[C@]4(C)C3CC[C@@]21C)C(C)C (stereo partly drawn) | 
16 | 6.66 | > 10000 | CC(C)N(C(=O)[C@H]1CCC2C3CCC4=C[C@](O)(C(=O)O)CC[C@]4(C)C3CC[C@@]21C)C(C)C (stereo partly drawn) | 
17 |  | 300 | CC(C)N(C(=O)[C@H]1CCC2C3C=CC4=CC(C(=O)O)=CC[C@]4(C)C3CC[C@@]21C)C(C)C (stereo partly drawn) | pKi [3]: 8.15
18 |  | 290 | CC(C)N(C(=O)[C@H]1CCC2C3CCC4=C(CCC(C(=O)O)=C4)C3CC[C@@]21C)C(C)C (stereo partly drawn) | 
19 |  | 140 | CC(C)N(C(=O)[C@H]1CCC2C3CC=C4C=C(C(=O)O)CC[C@@H]4C3CC[C@@]21C)C(C)C (stereo partly drawn) | 
20 |  | 200 | CC1=C2C=C(C(=O)O)CC[C@]2(C)C2CC[C@@]3(C)C(CC[C@@H]3C(=O)N(C(C)C)C(C)C)C2C1 (stereo partly drawn) | 
21 | 7.46 | 70 | CC1=C(C(=O)O)CC[C@@]2(C)C1=CCC1C2CC[C@@]2(C)C1CC[C@@H]2C(=O)N(C(C)C)C(C)C (stereo partly drawn) | 
22 | 8.15 | 47 | CC(C)N(C(=O)[C@H]1CCC2C3CC=C4C=C(C(=O)O)CC[C@]4(C)C3C=C[C@@]21C)C(C)C (stereo partly drawn) | 
23 | 7.22 | 600 | CC(C)N(C(=O)[C@H]1CCC2C3CC=C4C=C(C(=O)O)C=C[C@]4(C)C3CC[C@@]21C)C(C)C (stereo partly drawn) | 
24 |  | 1000 | CC(C)N(C(=O)[C@H]1CCC2C3CC(C(F)(F)F)=C4C=C(C(=O)O)CC[C@]4(C)C3CC[C@@]21C)C(C)C (stereo partly drawn) | pIC50 [6]: 6.15
